Results reported in ChEMBL document CHEMBL1153826, “Synthesis of dammarane-type triterpene derivatives and their ability to inhibit HIV and HCV proteases” (Bioorg Med Chem, 2009).
Calls of active or inactive are those of the source. No cut-off for these calls is given here.

Experiments:
[1] = Inhibition of HCV protease by fluorometric method; parameters: species or system Hepacivirus hominis
Protease = Protease (Human immunodeficiency virus 1, UniProt Q9YQ12); assay: Inhibition of HIV1 protease by HPLC method
Renin (Homo sapiens) = target: T1, Renin (Homo sapiens) (UniProt P00797); assay: Inhibition of renin up to 1 ug/mL; conditions: in the assay text read “1 mg/mL” for “1 ug/mL”
T1 sequence (whole entry): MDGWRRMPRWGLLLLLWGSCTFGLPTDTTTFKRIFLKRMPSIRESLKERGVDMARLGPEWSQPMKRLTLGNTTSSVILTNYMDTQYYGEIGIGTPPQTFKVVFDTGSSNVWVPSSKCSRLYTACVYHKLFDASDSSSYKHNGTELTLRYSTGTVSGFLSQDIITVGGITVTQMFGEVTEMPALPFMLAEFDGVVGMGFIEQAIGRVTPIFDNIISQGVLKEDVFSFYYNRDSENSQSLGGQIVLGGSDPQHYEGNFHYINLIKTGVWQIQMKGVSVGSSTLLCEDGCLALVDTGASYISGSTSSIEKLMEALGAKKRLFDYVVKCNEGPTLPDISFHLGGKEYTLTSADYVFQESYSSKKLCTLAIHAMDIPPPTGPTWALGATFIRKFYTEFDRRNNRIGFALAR
Method in brief: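 Recombinant renin was mixed with the compound in DMSO in 384-well plates. Fresh FRET peptide substrate Arg-Glu(EDANS)-[…]Dabcyl)-Arg was added, then rotated 30 min at 37 °C. Read-out was fluorometric, with inhibition calculated as in the HCV protease assay. Ac-HPFV-(Sta)-LF-NH2 was the positive control.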

[2] = Inhibition of trypsin up to 1 ug/mL; conditions: in the assay text read “1 mg/mL” for “1 ug/mL”
Method in brief: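 Trypsin was mixed with the compound in DMSO and assay buffer in 384-well plates. Fresh HiLyte Fluor 488-labeled casein substrate was added with rotary shaking, then incubated 30 min at 37 °C. Fluorescence was read and inhibition calculated as in the HCV protease assay. Soybean trypsin–chymotrypsin inhibitor was the positive control.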

Protease, sequence (Q9YQ12 whole entry): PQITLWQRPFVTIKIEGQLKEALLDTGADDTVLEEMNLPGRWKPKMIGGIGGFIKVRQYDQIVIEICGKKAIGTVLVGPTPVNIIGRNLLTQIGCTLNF

Compound | IC50 [1] | IC50 (Protease) | Activity (Renin (Homo sapiens)) | Activity [2]
CC1(C)CCC[C@](C)([C@H]2CC[C@]3(C)[C@@H]2[C@H](O)C[C@@H]2[C@@]4(C)C[C@](O)(C(=O)O)C(C)(C)[C@@H]4C(=O)C[C@]23C)O1 | > 213 µM | 29.9 µM | – | –
CC1(C)CCC[C@](C)([C@H]2CC[C@]3(C)[C@@H]2C(=O)C[C@@H]2[C@@]4(C)CC[C@H](OC(=O)CC(C)(C)C(=O)O)C(C)(C)[C@@H]4CC[C@]23C)O1 | 62.2 µM | 6.5 µM | inactive | inactive
CC1(C)CCC[C@](C)([C@H]2CC[C@]3(C)[C@@H]2[C@H](O)C[C@@H]2[C@@]4(C)CC[C@H](O)C(C)(C)[C@@H]4CC[C@]23C)O1 [PANAXADIOL] | > 217 µM | > 217 µM | – | –
CC1(C)CCC[C@](C)([C@H]2CC[C@]3(C)[C@@H]2[C@H](O)C[C@@H]2[C@@]4(C)C[C@](O)(C(=O)O)C(C)(C)[C@@H]4CC[C@]23C)O1 | > 204 µM | 10 µM | – | –
CC1(C)CCC[C@](C)([C@H]2CC[C@]3(C)[C@@H]2[C@H](O)C[C@@H]2[C@@]4(C)CCC(=O)C(C)(C)[C@@H]4C(=O)C[C@]23C)O1 | > 213 µM | 42.3 µM | – | –
CC1(C)CCC[C@](C)([C@H]2CC[C@]3(C)[C@@H]2[C@H](O)C[C@@H]2[C@@]4(C)CC[C@H](OC(=O)CC(C)(C)C(=O)O)C(C)(C)[C@@H]4[C@@H](O)C[C@]23C)O1 | > 166 µM | 3.9 µM | inactive | inactive
CC1(C)CCC[C@](C)([C@H]2CC[C@]3(C)[C@@H]2[C@H](O)C[C@@H]2[C@@]4(C)CC[C@H](O)C(C)(C)[C@@H]4[C@@H](O)C[C@]23C)O1 [PANAXATRIOL] | > 210 µM | > 210 µM | – | –
CC1(C)CCC[C@](C)([C@H]2CC[C@]3(C)[C@@H]2C(=O)C[C@@H]2[C@@]4(C)CCC(=O)C(C)(C)[C@@H]4CC[C@]23C)O1 | 72.3 µM | > 218 µM | – | –
CC1(C)CCC[C@](C)([C@H]2CC[C@]3(C)[C@@H]2C(=O)C[C@@H]2[C@@](C)(CC(=O)O)[C@H](C(C)(C)C(=O)O)CC[C@]23C)O1 | 9.1 µM | 22.8 µM | inactive | inactive

Results, then the compound that gave them:

IC50 [1] | IC50 (Protease) | Activity (Renin (Homo sapiens)) | Activity [2] | Compound
1.8 µM | 5.4 µM | inactive | inactive | CC1(C)CCC[C@](C)([C@H]2CC[C@]3(C)[C@@H]2[C@H](O)C[C@@H]2[C@@]4(C)CC[C@H](OC(=O)CC(C)(C)C(=O)O)C(C)(C)[C@@H]4[C@@H](OC(=O)CC(C)(C)C(=O)O)C[C@]23C)O1
30.4 µM | 2.7 µM | inactive | inactive | CC1(C)CCC[C@](C)([C@H]2CC[C@]3(C)[C@@H]2[C@H](O)C[C@@H]2[C@@]4(C)CC[C@H](OC(=O)CC(C)(C)C(=O)O)C(C)(C)[C@@H]4CC[C@]23C)O1
> 212 µM | 28.5 µM | – | – | CC1(C)CCC[C@](C)([C@H]2CC[C@]3(C)[C@@H]2[C@H](O)C[C@@H]2[C@@]4(C)C=C(O)C(=O)C(C)(C)[C@@H]4CC[C@]23C)O1
> 166 µM | 2.7 µM | inactive | inactive | CC1(C)CCC[C@](C)([C@H]2CC[C@]3(C)[C@@H]2[C@H](O)C[C@@H]2[C@@]4(C)CC[C@H](O)C(C)(C)[C@@H]4[C@@H](OC(=O)CC(C)(C)C(=O)O)C[C@]23C)O1
> 193 µM | > 193 µM | – | – | COC(=O)[C@@]1(O)C[C@]2(C)[C@H]3C[C@@H](O)[C@@H]4[C@@H]([C@@]5(C)CCCC(C)(C)O5)CC[C@@]4(C)[C@]3(C)CC(=O)[C@H]2C1(C)C
> 218 µM | 39.4 µM | – | – | CC1(C)CCC[C@](C)([C@H]2CC[C@]3(C)[C@@H]2[C@H](O)C[C@@H]2[C@@]4(C)CCC(=O)C(C)(C)[C@@H]4CC[C@]23C)O1
> 198 µM | > 198 µM | – | – | COC(=O)[C@@]1(O)C[C@]2(C)[C@H]3C[C@@H](O)[C@@H]4[C@@H]([C@@]5(C)CCCC(C)(C)O5)CC[C@@]4(C)[C@]3(C)CC[C@H]2C1(C)C
18.9 µM | 10.9 µM | inactive | inactive | CC1(C)CCC[C@](C)([C@H]2CC[C@]3(C)[C@@H]2C(=O)C[C@@H]2[C@@]4(C)CC[C@H](OC(=O)CC(C)(C)C(=O)O)C(C)(C)[C@@H]4[C@@H](OC(=O)CC(C)(C)C(=O)O)C[C@]23C)O1
> 198 µM | 11.9 µM | inactive | inactive | CC1(C)CCC[C@](C)([C@H]2CC[C@]3(C)[C@@H]2[C@H](O)C[C@@H]2[C@@](C)(CC(=O)O)[C@H](C(C)(C)C(=O)O)CC[C@]23C)O1
> 213 µM | 24.2 µM | – | – | CC1(C)CCC[C@](C)([C@H]2CC[C@]3(C)[C@@H]2C(=O)C[C@@H]2[C@@]4(C)CCC(=O)C(C)(C)[C@@H]4C(=O)C[C@]23C)O1
